Data on 12 molecules can be found in ChEMBL document CHEMBL2321726, “Identification of selective inhibitors for human neuraminidase isoenzymes using C4,C7-modified 2-deoxy-2,3-didehydro-N-acetylneuraminic acid (DANA) analogues” (J Med Chem, 2013).

In experiment [1] the target is Neuraminidase (Vibrio cholerae, UniProt Q5IB64). Description: Inhibition of Vibrio cholerae neuraminidase.
The target in experiment [2] is T1, Sialidase-3 (Homo sapiens, UniProt Q9UQ49).
T1 sequence (Q9UQ49 whole entry): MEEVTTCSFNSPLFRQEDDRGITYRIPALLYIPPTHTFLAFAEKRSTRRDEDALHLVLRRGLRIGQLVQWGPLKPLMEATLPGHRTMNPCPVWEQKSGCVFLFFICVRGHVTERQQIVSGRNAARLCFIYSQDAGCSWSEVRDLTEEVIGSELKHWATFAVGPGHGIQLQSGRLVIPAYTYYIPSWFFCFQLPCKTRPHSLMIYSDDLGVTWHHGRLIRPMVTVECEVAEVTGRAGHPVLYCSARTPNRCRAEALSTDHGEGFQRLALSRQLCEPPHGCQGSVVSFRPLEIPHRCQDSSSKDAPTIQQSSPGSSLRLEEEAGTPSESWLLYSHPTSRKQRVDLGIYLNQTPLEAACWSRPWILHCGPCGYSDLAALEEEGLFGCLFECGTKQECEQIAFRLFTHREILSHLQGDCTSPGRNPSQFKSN
Description: Inhibition of human neuraminidase 3 expressed in Escherichia coli using 4MU-NANA as substrate after 30 mins by fluorescence assay. In short, it runs like this: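 Enzyme made in E. coli as N-terminal MBP fusion. 0.1 M sodium acetate pH 4.5. 3-fold serial inhibitor dilutions from 1 mM final, 15 min preincubation with enzyme at 37 °C, then 4MU-NANA 50 μM final for 30 min at 37 °C. Glycinate pH 10.7 stop, fluorescence 365/445 nm. Quadruplicate points; IC50 by nonlinear regression.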

Experiment [3] addresses T2, Sialidase-4 (Homo sapiens, UniProt Q8WWR8).
T2 sequence (Q8WWR8 whole entry): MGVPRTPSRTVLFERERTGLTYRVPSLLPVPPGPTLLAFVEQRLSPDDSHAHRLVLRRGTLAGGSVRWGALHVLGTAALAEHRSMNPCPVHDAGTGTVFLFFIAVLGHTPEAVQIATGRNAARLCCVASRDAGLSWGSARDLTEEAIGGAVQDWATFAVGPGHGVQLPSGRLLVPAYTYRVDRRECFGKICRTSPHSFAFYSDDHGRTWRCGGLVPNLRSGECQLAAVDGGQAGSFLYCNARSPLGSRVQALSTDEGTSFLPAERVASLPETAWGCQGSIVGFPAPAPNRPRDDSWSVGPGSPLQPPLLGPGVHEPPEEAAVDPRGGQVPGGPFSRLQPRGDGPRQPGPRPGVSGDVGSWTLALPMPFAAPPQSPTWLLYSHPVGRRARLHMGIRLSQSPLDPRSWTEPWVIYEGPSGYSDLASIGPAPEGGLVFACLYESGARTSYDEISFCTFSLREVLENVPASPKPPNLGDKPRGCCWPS
Description: Inhibition of human neuraminidase 4 using 4MU-NANA as substrate after 30 mins by fluorescence assay. In short, it runs like this: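 GST-fusion enzyme, assayed in 0.1 M sodium acetate pH 4.5. Inhibitor diluted 3-fold serially from 1 mM final, incubated 15 min at 37 °C with enzyme, then 4MU-NANA (50 μM final) 30 min at 37 °C. Four replicates; IC50 from nonlinear regression.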

In experiment [4] the target is Sialidase-1 (Homo sapiens, UniProt Q99519). Description: Inhibition of human neuraminidase 1 using 4MU-NANA as substrate after 30 mins by fluorescence assay. In short, it runs like this: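 NEU1 purified per earlier protocol as complex with β-galactosidase and cathepsin A. 0.1 M sodium acetate, pH 4.5. Inhibitor in 3-fold serial dilutions from 1 mM final, preincubated with enzyme 15 min at 37 °C. 4MU-NANA (50 μM final) added, 30 min at 37 °C. Four replicates; IC50 by nonlinear regression.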

In experiment [5] the target is T1, Sialidase-3. Briefly: Inhibition of human neuraminidase 3 expressed in Escherichia coli using 4MU-NANA as substrate measured for every 30 seconds for 60 mins by fluorescence assay. Summed up: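 Product formation at 37 °C read every 30 s for 60 min (ex 365/em 445 nm). Initial linear rates; Lineweaver–Burk slopes plotted against inhibitor concentration and fitted for Ki.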

pIC50, pKi: −log10 of the molar value.

For orientation: pIC50 means the IC50 on a negative log10 scale, so that one unit is a factor of ten. A low value points to a large IC50. As to `CC(=O)N[C@H]1[C@H](CNc2ccccc2)OC(C(=O)O)=C[C@@H]1N`, the pIC50 in experiment [1] was under 3.00; in experiment [2], 3.27; in experiment [3], under 3.00; in experiment [4], under 3.00.

Turning to `CC(=O)N[C@H]1[C@H](CNc2ccccc2)OC(C(=O)O)=C[C@@H]1O`, the pIC50 was under 3.00 in experiment [1], 3.43 in experiment [2], under 3.00 in experiment [3] and under 3.00 in experiment [4].

Take `CC(=O)N[C@H]1[C@H](CNCc2ccccc2)OC(C(=O)O)=C[C@@H]1O`: the pIC50 in experiment [1] is 3.33; in experiment [2], under 3.00; in experiment [3], under 3.00; in experiment [4] it was under 3.00.

Take `CC(=O)N[C@H]1[C@H](CNNCc2ccc(-c3ccccc3)cc2)OC(C(=O)O)=C[C@@H]1O`: the pIC50 in experiment [1] is under 3.00; in experiment [2], 4.15; in experiment [3], 3.70; in experiment [4], under 3.00.

Take `CC(=O)N[C@H]1[C@H]([C@H](O)[C@H](O)CO)OC(C(=O)O)=C[C@@H]1N=[N+]=[N-]`: the pIC50 in experiment [1] was 3.27; in experiment [2], 4.27; in experiment [3], 3.00; in experiment [4], 3.44.

Consider `CC(=O)N[C@@H]1[C@@H](N=[N+]=[N-])C=C(C(=O)O)O[C@H]1CNc1ccccc1`, for which the pIC50 was under 3.00 in experiment [1], 3.36 in experiment [2], 3.52 in experiment [3] and under 3.00 in experiment [4].

As for `CC(=O)N[C@@H]1[C@@H](N=[N+]=[N-])C=C(C(=O)O)O[C@H]1CNc1ccc(-c2ccccc2)cc1`, the pIC50 was under 3.00 in experiment [1], 4.30 in experiment [2], 3.68 in experiment [3] and under 3.00 in experiment [4].

As a reminder, the pKi is the Ki on a negative log10 scale, so that one unit is a factor of ten. Higher therefore signals a small Ki. Regarding `CC(=O)N[C@@H]1[C@@H](N=[N+]=[N-])C=C(C(=O)O)O[C@H]1CNOCc1ccccc1`, the pIC50 in experiment [1] is 3.26; in experiment [2], 4.62; in experiment [3], under 3.00; in experiment [4], under 3.00. This molecule gave a pKi in experiment [5] of 5.10.

For the molecule `CC(=O)N[C@@H]1[C@@H](N=[N+]=[N-])C=C(C(=O)O)O[C@H]1CN(Cc1ccccc1)OCc1ccccc1`, the pIC50 in experiment [1] is under 3.00; in experiment [2] it was 4.62; in experiment [3], 3.46; in experiment [4] it was under 3.00.

For the molecule `CC(=O)N[C@@H]1[C@@H](N=[N+]=[N-])C=C(C(=O)O)O[C@H]1CNNc1ccccc1`, the pIC50 in experiment [1] was under 3.00; in experiment [2], 4.70; in experiment [3] it was under 3.00; in experiment [4], under 3.00. This molecule also showed a negative logarithm of the Ki (pKi) in experiment [5] of 4.96.

For the molecule `CC(=O)N[C@H]1[C@H]([C@H](O)[C@H](O)CO)OC(C(=O)O)=C[C@@H]1N`, the pIC50 in experiment [1] was under 3.00; in experiment [2], 3.74; in experiment [3] it was 3.14; in experiment [4], under 3.00.

On to `CC(=O)N[C@H]1[C@H]([C@H](O)[C@H](O)CO)OC(C(=O)O)=C[C@@H]1O` [NEU5AC2EN], for which the values for the pIC50 in experiment [1] and in experiment [2] were 3.77 and 5.20, respectively. The molecule also showed a pKi in experiment [5] of 5.66.
